Results from ChEMBL document CHEMBL4765319, “Identification of a new series of flavopiridol-like structures as kinase inhibitors with high cytotoxic potency” (Eur J Med Chem, 2020).

Key:
[1] = biological target: T1, CDK2/Cyclin A2 (Homo sapiens) (UniProt P24941+P20248); test: Inhibition of human CDK2/cyclin A assessed as residual activity at 10 uM in presence of ATP by ADP-glo luminescent assay relative to control; assay type: protein-complex assay
Outline: (§1)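 Human kinases assayed by ADP-Glo luminescence with 10 μM ATP, compound at 10 or 1 μM. Activity is expressed as % of maximal activity relative to a DMSO control, mean n = 2.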

[2] = biological target: T1, CDK2/Cyclin A2 (Homo sapiens); test: Inhibition of human CDK2/cyclin A assessed as residual activity at 1 uM in presence of ATP by ADP-glo luminescent assay relative to control; assay type: protein-complex assay; outline: as §1
[3] = biological target: T2, Cyclin-dependent kinase 5/CDK5 activator 1 (Homo sapiens) (UniProt Q00535+Q15078); test: Inhibition of human CDK5/p25 assessed as residual activity at 10 uM in presence of ATP by ADP-glo luminescent assay relative to control; assay type: protein-complex assay; outline: as §1
[4] = biological target: T2, Cyclin-dependent kinase 5/CDK5 activator 1 (Homo sapiens); test: Inhibition of human CDK5/p25 assessed as residual activity at 1 uM in presence of ATP by ADP-glo luminescent assay relative to control; assay type: protein-complex assay; outline: as §1
[5] = biological target: T3, CDK9/cyclin T1 (Homo sapiens) (UniProt O60563+P50750); test: Inhibition of human CDK9/cyclin T assessed as residual activity at 10 uM in presence of ATP by ADP-glo luminescent assay relative to control; assay type: protein-complex assay; outline: as §1
[6] = biological target: T3, CDK9/cyclin T1 (Homo sapiens); test: Inhibition of human CDK9/cyclin T assessed as residual activity at 1 uM in presence of ATP by ADP-glo luminescent assay relative to control; assay type: protein-complex assay; outline: as §1
[7] = biological target: T4, Glycogen synthase kinase-3 beta (Homo sapiens, UniProt P49841); test: Inhibition of human GSK3beta assessed as residual activity at 10 uM in presence of ATP by ADP-glo luminescent assay relative to control; outline: as §1
Target sequence in this assay (P49841 whole entry, looked up): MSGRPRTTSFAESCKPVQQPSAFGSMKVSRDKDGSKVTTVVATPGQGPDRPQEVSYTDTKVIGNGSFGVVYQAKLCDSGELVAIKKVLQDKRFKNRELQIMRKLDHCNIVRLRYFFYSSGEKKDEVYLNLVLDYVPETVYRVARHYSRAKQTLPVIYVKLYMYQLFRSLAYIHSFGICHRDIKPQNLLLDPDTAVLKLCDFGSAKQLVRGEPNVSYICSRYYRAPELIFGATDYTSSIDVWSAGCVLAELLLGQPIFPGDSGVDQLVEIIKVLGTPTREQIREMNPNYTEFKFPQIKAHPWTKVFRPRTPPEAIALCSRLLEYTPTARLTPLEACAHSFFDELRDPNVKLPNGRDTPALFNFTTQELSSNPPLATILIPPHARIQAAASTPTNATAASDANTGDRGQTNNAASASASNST

[8] = biological target: T4, Glycogen synthase kinase-3 beta; test: Inhibition of human GSK3beta assessed as residual activity at 1 uM in presence of ATP by ADP-glo luminescent assay relative to control; outline: as §1
Target sequence in this assay (P49841 whole entry, looked up): as above

Leishmania major [9] = test: Inhibition of Leishmania major CK1 assessed as residual activity at 10 uM in presence of ATP by ADP-glo luminescent assay relative to control
Leishmania major [10] = test: Inhibition of Leishmania major CK1 assessed as residual activity at 1 uM in presence of ATP by ADP-glo luminescent assay relative to control
Plasmodium falciparum [11] = test: Inhibition of Plasmodium falciparum GSK3 assessed as residual activity at 10 uM in presence of ATP by ADP-glo luminescent assay relative to control
Outline: (§2)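 Recombinant P. falciparum GSK3, bacterially expressed, in buffer A (10 mM MgCl2, 1 mM EGTA, 1 mM DTT, 25 mM Tris-HCl pH 7.5, 50 μg/ml heparin). Substrate 0.010 μg/μl GS-1 peptide, 10 μM ATP, ADP-Glo luminescence. Compound at 10 or 1 μM; % residual activity vs DMSO control, mean n = 2.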

Plasmodium falciparum [12] = test: Inhibition of Plasmodium falciparum GSK3 assessed as residual activity at 1 uM in presence of ATP by ADP-glo luminescent assay relative to control; outline: as §2
Sus scrofa [13] = species on record: Sus scrofa; test: Inhibition of porcine CK1delta/epsilon assessed as residual activity at 10 uM in presence of ATP by ADP-glo luminescent assay relative to control
Sus scrofa [14] = species on record: Sus scrofa; test: Inhibition of porcine CK1delta/epsilon assessed as residual activity at 1 uM in presence of ATP by ADP-glo luminescent assay relative to control
Sus scrofa [15] = species on record: Sus scrofa; test: Inhibition of porcine GSK3alpha/beta assessed as residual activity at 10 uM in presence of ATP by ADP-glo luminescent assay relative to control
Outline: (§3)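 Porcine brain GSK3α/β, native and affinity-purified. Assayed by ADP-Glo luminescence with 10 μM ATP and 0.010 μg/μl GS-1 peptide substrate. Buffer A: 10 mM MgCl2, 1 mM EGTA, 1 mM DTT, 25 mM Tris-HCl pH 7.5, 50 μg/ml heparin. Compound tested at 10 or 1 μM. Result is % of maximal activity versus DMSO control, mean of n = 2.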

Sus scrofa [16] = species on record: Sus scrofa; test: Inhibition of porcine GSK3alpha/beta assessed as residual activity at 1 uM in presence of ATP by ADP-glo luminescent assay relative to control; outline: as §3
CDK2/Cyclin A2 = CDK2/Cyclin A2 (Homo sapiens, UniProt P24941); test: Inhibition of human CDK2/cyclin A in presence of ATP by ADP-glo luminescent assay; assay type: protein-complex assay
Outline: (§4)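 Human kinases tested over roughly 0.0003–10 μM by ADP-Glo luminescence with 10 μM ATP, in duplicate. IC50 is taken from dose-response curves.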

[17] = biological target: Cyclin-dependent kinase 5/CDK5 activator 1 (Homo sapiens, UniProt Q00535); test: Inhibition of human CDK5/p25 in presence of ATP by ADP-glo luminescent assay; assay type: protein-complex assay; outline: as §4
CDK9/cyclin T1 = CDK9/cyclin T1 (Homo sapiens, UniProt P50750); test: Inhibition of human CDK9/cyclin T in presence of ATP by ADP-glo luminescent assay; assay type: protein-complex assay; outline: as §4
[18] = biological target: T4, Glycogen synthase kinase-3 beta; test: Inhibition of human GSK3beta in presence of ATP by ADP-glo luminescent assay; outline: as §4
Target sequence in this assay (P49841 whole entry): as the sequence (P49841 whole entry, looked up) above

PC-3 = test: Antiproliferative activity against human PC-3 cells assessed as reduction in cell viability incubated for 72 hrs by CellTiter-Blue fluorescence assay; settings: PC-3, 72 h
SK-OV-3 = test: Antiproliferative activity against human SKOV3 cells assessed as reduction in cell viability incubated for 72 hrs by CellTiter-Blue fluorescence assay; settings: SK-OV-3, 72 h
NCI-N87 = test: Antiproliferative activity against human NCI-N87 cells assessed as reduction in cell viability incubated for 72 hrs by CellTiter-Blue fluorescence assay; settings: NCI-N87, 72 h
SK-BR-3 = test: Antiproliferative activity against human SK-BR-3 cells assessed as reduction in cell viability incubated for 72 hrs by CellTiter-Blue fluorescence assay; settings: SK-BR-3, 72 h
HCT-116 = test: Antiproliferative activity against human HCT-116 cells assessed as reduction in cell viability incubated for 72 hrs by CellTiter-Blue fluorescence assay; settings: HCT-116, 72 h
MIA PaCa-2 = test: Antiproliferative activity against human MIA PaCa-2 cells assessed as reduction in cell viability incubated for 72 hrs by CellTiter-Blue fluorescence assay; settings: MIA PaCa-2, 72 h
K562 = test: Antiproliferative activity against human K562 cells assessed as reduction in cell viability incubated for 72 hrs by CellTiter-Blue resazurin fluorescence assay; settings: K562, 72 h

T2 sequence (Q00535 whole entry): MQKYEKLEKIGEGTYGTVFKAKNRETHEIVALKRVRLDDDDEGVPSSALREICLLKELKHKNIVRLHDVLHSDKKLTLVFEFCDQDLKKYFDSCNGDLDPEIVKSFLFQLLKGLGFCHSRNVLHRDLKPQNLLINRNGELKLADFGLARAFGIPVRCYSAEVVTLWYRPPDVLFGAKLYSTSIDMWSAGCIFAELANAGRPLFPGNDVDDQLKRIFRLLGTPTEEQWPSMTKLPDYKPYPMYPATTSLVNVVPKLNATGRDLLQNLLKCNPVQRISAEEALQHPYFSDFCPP
T2 sequence (Q15078 99-307 partner limits assumed): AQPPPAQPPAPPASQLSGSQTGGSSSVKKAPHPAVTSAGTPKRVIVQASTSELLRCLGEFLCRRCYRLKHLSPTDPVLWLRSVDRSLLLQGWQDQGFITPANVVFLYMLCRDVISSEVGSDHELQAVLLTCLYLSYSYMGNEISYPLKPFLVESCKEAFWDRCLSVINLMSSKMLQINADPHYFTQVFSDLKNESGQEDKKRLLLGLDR
Sequence of Cyclin-dependent kinase 5/CDK5 activator 1 (Q00535 whole entry): as the sequence (Q00535 whole entry) above
Sequence of Cyclin-dependent kinase 5/CDK5 activator 1 (Q15078 whole entry, further chain): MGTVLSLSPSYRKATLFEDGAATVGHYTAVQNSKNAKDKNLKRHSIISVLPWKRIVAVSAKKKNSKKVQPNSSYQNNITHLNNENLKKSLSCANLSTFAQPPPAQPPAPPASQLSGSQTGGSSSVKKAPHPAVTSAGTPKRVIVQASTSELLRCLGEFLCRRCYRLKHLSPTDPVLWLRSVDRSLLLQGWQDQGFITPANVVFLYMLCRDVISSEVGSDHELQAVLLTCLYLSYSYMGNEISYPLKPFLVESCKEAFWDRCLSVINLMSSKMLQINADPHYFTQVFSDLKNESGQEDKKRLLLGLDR
Sequence of CDK9/cyclin T1 (O60563 whole entry): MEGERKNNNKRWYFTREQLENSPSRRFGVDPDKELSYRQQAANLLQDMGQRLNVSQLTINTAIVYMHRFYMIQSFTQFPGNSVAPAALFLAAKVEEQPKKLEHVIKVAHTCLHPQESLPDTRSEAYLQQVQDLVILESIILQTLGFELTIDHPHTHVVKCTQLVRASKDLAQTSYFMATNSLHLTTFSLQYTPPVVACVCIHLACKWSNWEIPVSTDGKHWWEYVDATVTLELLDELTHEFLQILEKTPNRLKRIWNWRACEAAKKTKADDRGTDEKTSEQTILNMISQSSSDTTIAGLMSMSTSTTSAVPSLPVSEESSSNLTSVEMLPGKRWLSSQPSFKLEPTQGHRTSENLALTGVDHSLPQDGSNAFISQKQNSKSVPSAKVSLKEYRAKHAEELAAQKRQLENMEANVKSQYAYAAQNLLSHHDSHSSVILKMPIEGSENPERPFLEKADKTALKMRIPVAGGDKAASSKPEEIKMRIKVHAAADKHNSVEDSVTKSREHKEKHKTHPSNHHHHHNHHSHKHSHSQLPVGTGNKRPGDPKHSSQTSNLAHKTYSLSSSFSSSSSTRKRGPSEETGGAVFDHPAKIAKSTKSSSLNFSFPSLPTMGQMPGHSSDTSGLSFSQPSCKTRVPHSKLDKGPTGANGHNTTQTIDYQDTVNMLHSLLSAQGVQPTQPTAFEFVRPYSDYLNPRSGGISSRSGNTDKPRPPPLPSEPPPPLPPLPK
Sequence of CDK9/cyclin T1 (P50750 whole entry): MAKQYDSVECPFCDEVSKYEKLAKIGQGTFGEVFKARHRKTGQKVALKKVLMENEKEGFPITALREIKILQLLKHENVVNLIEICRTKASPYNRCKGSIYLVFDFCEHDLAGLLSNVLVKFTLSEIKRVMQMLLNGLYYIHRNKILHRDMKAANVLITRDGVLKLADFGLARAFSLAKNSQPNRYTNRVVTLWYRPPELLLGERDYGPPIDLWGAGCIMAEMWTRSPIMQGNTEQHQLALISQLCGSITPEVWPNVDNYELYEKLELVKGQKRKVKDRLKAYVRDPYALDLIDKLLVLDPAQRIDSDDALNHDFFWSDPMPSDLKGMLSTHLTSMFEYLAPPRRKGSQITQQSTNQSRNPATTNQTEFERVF

SMILES | Activity [1] | Activity [2] | Activity [3] | Activity [4] | Activity [5] | Activity [6] | Activity [7] | Activity [8] | Activity (Leishmania major [9]) | Activity (Leishmania major [10]) | Activity (Plasmodium falciparum [11]) | Activity (Plasmodium falciparum [12]) | Activity (Sus scrofa [13]) | Activity (Sus scrofa [14]) | Activity (Sus scrofa [15]) | Activity (Sus scrofa [16]) | IC50 (CDK2/Cyclin A2) | IC50 [17] | IC50 (CDK9/cyclin T1) | IC50 [18] | also measured
CN1CC=C(c2c(O)cc(O)c3c(=O)cc(-c4ccc(Sc5nc6ccccc6n5C)cc4)oc23)CC1 | 25% | 51% | 26% | 41% | -4% | -2% | -3% | 31% | 57% | 68% | 79% | 80% | 41% | 83% | 8% | 41% | 349 nM | 284 nM | 14 nM | 160 nM | IC50 (PC-3): 276 nM; IC50 (SK-OV-3): 344 nM; IC50 (NCI-N87): 391 nM; IC50 (SK-BR-3): 249 nM; IC50 (HCT-116): 219 nM; IC50 (MIA PaCa-2): 361 nM; IC50 (K562): 345 nM
CN1CC=C(c2c(O)cc(O)c3c(=O)cc(-c4ccc(Sc5nc(-c6ccccc6)c[nH]5)cc4)oc23)CC1 | 14% | 33% | 5% | 10% | 0% | 2% | 6% | 25% | 54% | 88% | > 100% | > 100% | 43% | 78% | 11% | 53% | 469 nM | 195 nM | 9 nM | 356 nM | IC50 (PC-3): 243 nM; IC50 (SK-OV-3): 295 nM; IC50 (NCI-N87): 4800 nM; IC50 (SK-BR-3): 352 nM; IC50 (HCT-116): 173 nM; IC50 (MIA PaCa-2): 448 nM; IC50 (K562): 300 nM
